Assay [1] has as its system Canis familiaris. The assay is described as follows: Heart rate of the dog was measured after drug administration to dogs. It is filed as functional, Canis lupus familiaris. In a few lines: (§1)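 Dogs anesthetized with pentobarbital 35 mg/kg. Ouabain given iv at 40 μg/kg, then 20 μg/kg 30 min later, then 10 μg/kg every 15 min until ventricular tachycardia persisted. About 20 min after the last ouabain dose, compound given iv over 3 min, starting at 5 mg/kg. Further 5 or 10 mg/kg doses given at 15-min intervals, up to 15 or 20 mg/kg, until sinus rhythm returned. Dogs observed 2 h.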

Assay [2] relates to Canis familiaris. The assay is described as follows: Heart rate of the dog was measured after ouabain administration to dogs. It counts as functional, Canis lupus familiaris. The method, boiled down:
as §1

The species named for assay [3] is Canis familiaris. Description: Duration of the reversal of ouabain induced arrhythmia was measured. It counts as functional, Canis lupus familiaris. In a few lines: as §1
The species entered for assay [4] is Canis familiaris. The assay is described as follows: Concentration of ouabain required to induce arrhythmia in dogs. It is filed as functional, Canis lupus familiaris. The method, boiled down:
as §1

The species named for assay [5] is Canis familiaris. Description: Concentration required to reverse ouabain induced arrhythmia in dogs. It counts as functional, Canis lupus familiaris. In a few lines:
as §1

Assay [6] is filed under the species Canis familiaris. Description: Number of dogs reverted ouabain induced arrhythmia. It counts as functional, Canis lupus familiaris. The method, boiled down: as §1
The species entered for assay [7] is Canis familiaris. The assay is described as follows: Number of dogs used ouabain induced arrhythmia. It is filed as functional, Canis lupus familiaris. In a few lines:
as §1

For assay [8], the system named is Cavia porcellus. The assay is described as follows: Local anesthetic activity using modification of the guinea pig intracutaneous wheal method. It is filed as functional. The method, boiled down: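 Guinea pigs, four per test. Each animal received four intracutaneous injections: propranolol standard at 0.6 and 0.2%, test high dose 0.6-2% and low dose 0.2-0.67%. Wheals marked. Skin pricked with a 23-gauge needle six times inside and six times outside the wheal every 5 min up to 30 min. Activity expressed relative to propranolol with 95% confidence limits.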

For assay [9], the species on record is Canis familiaris. Description: Number of dogs reverted in ouabain induced arrhythmia. It is filed as functional, Canis lupus familiaris. In a few lines:
as §1

For assay [10], the species on record is Canis familiaris. Description: Number of dogs used in ouabain induced arrhythmia. It is filed as functional, Canis lupus familiaris. The method, boiled down:
as §1

With `COc1ccc(Br)cc1C(O)(c1cc(Br)ccc1OC)C1CC2CCN1CC2` (stereo not drawn), the Heart rate in [1] amounted to 162 min⁻¹; in assay [2], 210 min⁻¹. The Duration of reversal in assay [3] is above 120 min. Also, the Ouabain in assay [4] is 70 µg/kg. This compound also yielded a Dose in [5] of 10 mg/kg. Moreover, the “No. of dogs reverted” value in [6] amounted to 1. The “No. of dogs used” value in assay [7] is recorded as 1. The compound further had an Activity in assay [8] of 0.92.

Take `COc1ccc(C(O)(c2ccc(OC)cc2)C2CC3CCN2CC3)cc1` (stereo not drawn): the Heart rate in assay [1] came to 168 min⁻¹; in [2], 240 min⁻¹. For the same compound, the Duration of reversal in assay [3] amounted to 14 min. This compound came in with an Ouabain in assay [4] of 60 µg/kg. In addition, in assay [5], the Dose came to 5 mg/kg. Also, in assay [6], the “No. of dogs reverted” value turned out to be 1. Moreover, the “No. of dogs used” value in assay [7] was determined as 1. Further, the Activity in [8] is recorded as 0.54.

Regarding `OC(c1ccco1)(c1ccco1)C1CC2CCN1CC2` (stereo not drawn), the Heart rate in assay [1] turned out to be 180 min⁻¹; in assay [2], 240 min⁻¹. Moreover, the Duration of reversal in assay [3] is listed as above 120 min. Further, the Ouabain in [4] turned out to be 70 µg/kg. In assay [5], the Dose stood at 15 mg/kg. In addition, the “No. of dogs reverted” value in [6] is 1. Moreover, the “No. of dogs used” value in assay [7] turned out to be 1. In assay [8], this compound returned an Activity of 0.27.

Turning to `COc1ccc([C@](O)(c2cc(Br)ccc2OC)C2CC3CCN2CC3)cc1` (stereo partly drawn), the Heart rate in assay [1] amounted to 160 min⁻¹; in assay [2], 180 min⁻¹. The Duration of reversal in assay [3] came out at 0 min. The compound further returned an Ouabain in [4] of 100 µg/kg. For the same compound, the Dose in assay [5] was determined as 15 mg/kg. Also, the “No. of dogs reverted” value in [6] was 0. The “No. of dogs used” value in assay [7] is on record as 1. Also, the Activity in [8] is reported as 1.2.

In the case of `OC(c1ccccc1)(c1ccccc1)C1CC2CCN1CC2` (stereo not drawn), the Heart rate in [1] came out at 186 min⁻¹; in assay [2], 228 min⁻¹. For the same compound, the Duration of reversal in assay [3] was above 120 min. Besides, in assay [4], the Ouabain is 70 µg/kg. Also, in assay [5], the Dose was found to be 5 mg/kg. The “No. of dogs reverted” value in assay [6] was determined as 2. The “No. of dogs used” value in [7] amounted to 2. In addition, the Activity in assay [8] worked out at 0.85.

With `OC(c1ccccc1)(c1nccs1)C1CC2CCN1CC2` (stereo not drawn), the Heart rate amounted to 150 min⁻¹ in assay [1] and 207 min⁻¹ in [2]. For the same compound, the Duration of reversal in [3] was above 120 min. Besides, the Ouabain in [4] worked out at 75 µg/kg. Also, the Dose in assay [5] came out at 6.4 mg/kg. Besides, in assay [6], the “No. of dogs reverted” value worked out at 1. In addition, the “No. of dogs used” value in assay [7] is recorded as 2. This compound displayed an Activity in assay [8] of 0.25.

As to `O[C@H](c1ccccc1)[C@@H]1CC2CCN1CC2` (relative stereo), the Activity in [8] turned out to be 0.25.

Take `Cn1ccnc1[C@@H](O)[C@@H]1CC2CCN1CC2` (relative stereo): the Activity in [8] is listed as 0.61.

With `O[C@H](c1ccncc1)[C@@H]1CC2CCN1CC2` (relative stereo), the Activity in assay [8] is 0.08.

In the case of `O[C@H](c1ccc(Cl)cc1)[C@@H]1CC2CCN1CC2` (relative stereo), the Heart rate stood at 160 min⁻¹ in assay [1] and 222 min⁻¹ in assay [2]. Besides, the Duration of reversal in [3] was 0 min. The same compound had an Ouabain in assay [4] of 70 µg/kg. The Dose in assay [5] is 15 mg/kg. Further, in assay [6], the “No. of dogs reverted” value came to 0. Also, the “No. of dogs used” value in assay [7] was 1. In addition, the Activity in assay [8] worked out at 0.43.

In turn, `Cc1ccc([C@@H](O)[C@@H]2CC3CCN2CC3)cc1` (relative stereo) registered an Activity in assay [8] of 0.23.

In the case of `CC(C)(C)[C@@H](O)[C@@H]1CC2CCN1CC2` (relative stereo), the Activity in assay [8] was found to be 0.13.

Turning to `O[C@H](c1ccco1)[C@@H]1CC2CCN1CC2` (relative stereo), in assay [8], the Activity stood at 0.09.

For the compound `O[C@H](C1=C2C=CC=CC(=CC=C1)C2)[C@@H]1CC2CCN1CC2` (relative stereo), the Heart rate in [1] was determined as 156 min⁻¹; in assay [2] it was 216 min⁻¹. The Duration of reversal in assay [3] is listed as above 120 min. Besides, in [4], the Ouabain was 70 µg/kg. The compound also gave a Dose in assay [5] of 15 mg/kg. Further, the “No. of dogs reverted” value in assay [9] worked out at 1. For the same compound, the “No. of dogs used” value in assay [10] was 1. This compound yielded an Activity in assay [8] of 0.99.

Regarding `O[C@@H](c1ccccc1)[C@@H]1CC2CCN1CC2` (relative stereo), in assay [8], the Activity was 0.18.

As to `O[C@H](c1nccs1)[C@@H]1CC2CCN1CC2` (single isomer, unassigned), the Activity in [8] worked out at 0.8.

With `Cc1ccc(C(O)(c2ccc(C)cc2)C2CC3CCN2CC3)cc1` (stereo in doubt; 21), the Heart rate in [1] was determined as 134 min⁻¹; in assay [2] it was 220 min⁻¹. Further, the Duration of reversal in assay [3] is on record as 85 min. This compound registered an Ouabain in assay [4] of 83 µg/kg. For the same compound, the Dose in assay [5] was 11.7 mg/kg. For the same compound, the “No. of dogs reverted” value in assay [6] is 3. In addition, in assay [7], the “No. of dogs used” value came to 3. This compound returned an Activity in assay [8] of 0.86.

As for `CCN(CC)CC(=O)Nc1c(C)cccc1C` [LIDOCAINE], the figures for the Heart rate in assay [1] and in assay [2] were 169 min⁻¹ and 223 min⁻¹, respectively. In addition, the Duration of reversal in assay [3] is on record as 51 min. Further, in assay [4], the Ouabain was found to be 74 µg/kg. The compound also showed a Dose in assay [5] of 5 mg/kg. Further, the “No. of dogs reverted” value in [6] amounted to 5. In [7], the “No. of dogs used” value came out at 5. In assay [8], this compound had an Activity of 0.66.

Consider `CC(C)NCC(O)COc1cccc2ccccc12` (stereo not drawn) [PROPRANOLOL], for which the Heart rate in assay [1] stood at 138 min⁻¹; in [2], 211 min⁻¹. Further, the Duration of reversal in assay [3] is recorded as 80 min. Besides, the Ouabain in assay [4] turned out to be 72 µg/kg. This compound also registered a Dose in assay [5] of 5 mg/kg. In assay [6], the “No. of dogs reverted” value came to 5. The “No. of dogs used” value in [7] was 5.

As for `C=C[C@H]1CN2CC[C@H]1C[C@@H]2[C@@H](O)c1ccnc2ccc(OC)cc12` [QUINIDINE], the Heart rate in assay [1] is 170 min⁻¹; in assay [2], 211 min⁻¹. Further, the Duration of reversal in assay [3] was found to be 31 min. In [4], this compound showed an Ouabain of 59 µg/kg. This compound returned a Dose in assay [5] of 9 mg/kg. Also, the “No. of dogs reverted” value in assay [6] is recorded as 10. In addition, the “No. of dogs used” value in assay [7] is listed as 13. In [8], this compound had an Activity of 1.15.

For the origin of these results see ChEMBL document CHEMBL1121389, “Mono- and diaryl-2-quinuclidinylcarbinols with local anesthetic and antiarrhythmic activity” (1980).
